ChEMBL document CHEMBL4480402, “3,3'-Disubstituted 5,5'-Bi(1,2,4-triazine) Derivatives with Potent in Vitro and in Vivo Antimalarial Activity” (J Med Chem, 2019)
Values after ≈ are worked out from the molar mass of the structure shown.

Tests used:
[1] = Kinetic solubility of the compound in phosphate buffer at pH 6.5 after 30 mins by nephelometry; type: physicochemical; details: read-out: Kinetic_solubility
In short: (§1)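 Kinetic aqueous solubility determined by nephelometry.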

[2] = Kinetic solubility of the compound in HCL buffer at pH 2 after 30 mins by nephelometry; type: physicochemical; details: read-out: Kinetic_solubility; in short: as §1
[3] = Apparent permeability across apical to basolateral side in human Caco2 cells; type: ADME, cell-based; details: Caco-2
[4] = Plasma concentration in Swiss mouse at […], po via gavage administration measured up to 30 mins; type: ADME, organism-based; details: in vivo, 0.5 h
[5] = Plasma concentration in Swiss mouse at 30 mg/kg, po via gavage administration measured at 60 to 120 mins; type: ADME, organism-based; details: in vivo
In short: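 Non-fasted male Swiss outbred mice (24–33 g) with free access to food and water, two mice per dose. Dosed by bolus tail-vein IV injection or oral gavage. Blood taken up to 24 h by submandibular bleed or terminal cardiac puncture into tubes with heparin and a stabilization cocktail, at most two samples per mouse. Plasma stored at -20 °C until analysis.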

[6] = Plasma concentration in Swiss mouse at […], iv via bolus administration measured up to 30 mins; type: ADME, organism-based
[7] = Apparent permeability across apical to basolateral side in human Caco2 cells assessed as mass balance; type: ADME, cell-based; details: Caco-2, read-out: permeability
[8] = Apparent permeability across basolateral to apical side in human Caco2 cells assessed as mass balance; type: ADME, cell-based; details: Caco-2, read-out: permeability

SMILES | solubility kinetic at 0.5 h [1] [µg/mL] | solubility kinetic at 0.5 h [2] [µg/mL] | also measured
CSc1nncc(-c2cnnc(SC)n2)n1 | 3.1 to 6.3 (≈ 12.3 to 25 µM) | 6.3 to 12.5 (≈ 25 to 49.5 µM) | 
CCCSc1nncc(-c2cnnc(SCCC)n2)n1 | 3.1 to 6.3 (≈ 10.1 to 20.4 µM) | 3.1 to 6.3 (≈ 10.1 to 20.4 µM) | 
CSc1nncc(-c2cnnc(OCCN(C)C)n2)n1 | 50 to 100 (≈ 170 to 341 µM) | 25 to 50 (≈ 85.2 to 170 µM) | 
CSc1nncc(-c2cnnc(SCCN(C)C)n2)n1 | 6.3 to 12.5 (≈ 20.4 to 40.4 µM) | 6.3 to 12.5 (≈ 20.4 to 40.4 µM) | Papp A→B [3]: 49 ×10⁻⁶ cm/s; Drug uptake [4]: Not Active; Drug uptake [5]: Active; concentration at 0.5 h [6]: > 20 nM; recovery [7]: 85%; recovery [8]: 90%
COc1nncc(-c2cnnc(OC)n2)n1 | 50 to 100 (≈ 227 to 454 µM) | > 100 | 
CCCCSc1nncc(-c2cnnc(SCCCC)n2)n1 | < 1.6 | < 1.6 | 
COCCSc1nncc(-c2cnnc(SCCOC)n2)n1 | 12.5 to 25 (≈ 36.7 to 73.4 µM) | 12.5 to 25 (≈ 36.7 to 73.4 µM) | 
CSc1nncc(-c2cnnc(SC3CCCC3)n2)n1 | 6.3 to 12.5 (≈ 20.6 to 40.8 µM) | 6.3 to 12.5 (≈ 20.6 to 40.8 µM) | 
OCCCSc1nncc(-c2cnnc(SCCCO)n2)n1 | 60 to 100 (≈ 176 to 294 µM) | 25 to 50 (≈ 73.4 to 147 µM) | 
CSc1nncc(-c2cnnc(SCCCO)n2)n1 | 50 to 100 (≈ 169 to 337 µM) | 50 to 100 (≈ 169 to 337 µM) | 
CC(C)CSc1nncc(-c2cnnc(SCC(C)C)n2)n1 | 1.6 to 3.1 (≈ 4.75 to 9.21 µM) | 1.6 to 3.1 (≈ 4.75 to 9.21 µM) | 
